The IC50 is the concentration needed to halve the response being measured. For orientation: EC50 means the concentration giving half of the maximal effect. Lower therefore signals higher potency in that assay.

Each structure is given as a SMILES string.

The target in test [1] is T1, Melanocyte-stimulating hormone receptor (Homo sapiens, UniProt Q01726). Briefly: biochemical. The format is cell-based, HEK293.
The target of test [2] is T1, Melanocyte-stimulating hormone receptor. It is filed as functional, cell-based, HEK293.
The target is the same in test [3]. Briefly: Displacement of [125I][Nle4,Dphe7]-alpha-MSH from human MC1R expressed in HEK293 cells at 10 uM. It is filed as cell-based. A digest of the protocol: (§1)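 Stably transfected HEK293 cells for each hMCR were seeded 48 h ahead at 100 000 cells/well. Buffer was MEM with 25 mM HEPES pH 7.4, 0.2% BSA, 1 mM 1,10-phenanthroline, leupeptin and bacitracin. […] After washing, cells were lysed in NaOH/Triton and counted by γ counter. Binding was scored at 10^-5 M.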

Test [4] has as its target T2, Melanocortin receptor 4 (Homo sapiens, UniProt P32245). It is filed as functional, cell-based, HEK293.
In test [5] the target is T3, Melanocortin receptor 5 (Homo sapiens, UniProt P33032). It is filed as functional, cell-based, HEK293.
T3 sequence (P33032 whole entry): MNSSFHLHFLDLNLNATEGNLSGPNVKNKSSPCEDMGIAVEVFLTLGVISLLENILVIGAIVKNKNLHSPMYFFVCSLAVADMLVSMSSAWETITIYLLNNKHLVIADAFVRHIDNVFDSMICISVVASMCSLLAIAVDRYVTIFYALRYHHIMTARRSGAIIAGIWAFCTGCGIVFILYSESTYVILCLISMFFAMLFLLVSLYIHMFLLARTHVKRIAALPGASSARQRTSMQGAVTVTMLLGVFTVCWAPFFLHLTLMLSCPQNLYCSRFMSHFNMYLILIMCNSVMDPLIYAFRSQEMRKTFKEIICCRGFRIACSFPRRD
Test [6] addresses T3, Melanocortin receptor 5. As to the kind of experiment: biochemical. The format is cell-based, HEK293.
Test [7] addresses T4, Melanocortin receptor 3 (Homo sapiens, UniProt P41968). It is filed as functional, cell-based, HEK293.
For test [8], the target named is T2, Melanocortin receptor 4. Briefly: biochemical. It is filed as cell-based, HEK293.
Test [9] has as its target T4, Melanocortin receptor 3. As to the kind of experiment: biochemical. It is filed as cell-based, HEK293.
The target in test [10] is T4, Melanocortin receptor 3. Briefly: Displacement of [125I][Nle4,Dphe7]-alpha-MSH from human MC3R expressed in HEK293 cells at 10 uM. The format is cell-based. On the technique in general: In a radioligand displacement assay an active substance lowers the binding of a labelled ligand.
The target of test [11] is T2, Melanocortin receptor 4. Briefly: Displacement of [125I][Nle4,Dphe7]-alpha-MSH from human MC4R expressed in HEK293 cells at 10 uM. It is filed as cell-based. An outline of the steps:
as §1

The target in test [12] is T3, Melanocortin receptor 5. Briefly: Displacement of [125I][Nle4,Dphe7]-alpha-MSH from human MC5R expressed in HEK293 cells at 10 uM. The format is cell-based.

T2 sequence (P32245 whole entry): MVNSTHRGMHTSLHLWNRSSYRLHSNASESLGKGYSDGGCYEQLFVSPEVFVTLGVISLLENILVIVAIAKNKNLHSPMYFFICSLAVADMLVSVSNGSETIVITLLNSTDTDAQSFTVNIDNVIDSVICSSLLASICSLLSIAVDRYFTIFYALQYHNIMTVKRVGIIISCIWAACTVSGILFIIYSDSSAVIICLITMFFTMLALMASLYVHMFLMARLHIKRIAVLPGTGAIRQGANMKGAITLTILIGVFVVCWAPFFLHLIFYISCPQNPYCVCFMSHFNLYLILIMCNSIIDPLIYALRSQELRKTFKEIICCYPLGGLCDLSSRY
T1 sequence (Q01726 whole entry): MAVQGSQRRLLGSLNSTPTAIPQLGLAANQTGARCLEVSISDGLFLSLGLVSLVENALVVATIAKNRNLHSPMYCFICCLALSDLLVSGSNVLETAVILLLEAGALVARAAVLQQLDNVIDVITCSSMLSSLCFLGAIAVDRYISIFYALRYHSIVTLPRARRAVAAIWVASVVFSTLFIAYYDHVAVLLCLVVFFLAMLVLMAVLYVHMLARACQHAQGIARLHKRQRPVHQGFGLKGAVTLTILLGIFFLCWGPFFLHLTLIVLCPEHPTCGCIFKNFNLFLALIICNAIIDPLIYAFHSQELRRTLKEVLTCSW
T4 sequence (P41968 whole entry): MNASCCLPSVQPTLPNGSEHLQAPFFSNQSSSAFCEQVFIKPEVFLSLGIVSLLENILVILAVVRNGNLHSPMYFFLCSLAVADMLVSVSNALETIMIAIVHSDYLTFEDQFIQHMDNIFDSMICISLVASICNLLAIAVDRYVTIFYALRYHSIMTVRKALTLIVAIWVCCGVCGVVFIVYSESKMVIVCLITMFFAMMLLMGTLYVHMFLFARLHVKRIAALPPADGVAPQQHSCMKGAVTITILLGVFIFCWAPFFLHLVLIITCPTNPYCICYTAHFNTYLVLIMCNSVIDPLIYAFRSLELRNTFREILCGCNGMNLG

As to `CCCC[C@H](NC(C)=O)C(=O)N[C@H]1CC(=O)NCCCC[C@@H](C(N)=O)NC(=O)[C@H](Cc2c[nH]c3ccccc23)NC(=O)[C@@H]2CCCN2C(=O)[C@@H](Cc2ccc3ccccc3c2)NC(=O)[C@H](Cc2cnc[nH]2)NC1=O`, the IC50 in [1] was 600 nM. In [2], the response was half-maximal at 160 nM (EC50).

Consider `CCCC[C@H](NC(C)=O)C(=O)N[C@H]1CC(=O)NCCCC[C@@H](C(N)=O)NC(=O)[C@H](Cc2c[nH]c3ccccc23)NC(=O)[C@@H]2C[C@H](NC(=N)N)CN2C(=O)[C@@H](Cc2ccccc2)NC(=O)[C@H](Cc2cnc[nH]2)NC1=O`, for which the IC50 result in test [3] is “Not Active”.

Take `CCCC[C@H](NC(C)=O)C(=O)N[C@H]1CC(=O)NCCCC[C@@H](C(N)=O)NC(=O)[C@H](Cc2c[nH]c3ccccc23)NC(=O)[C@H](CCCN=C(N)N)NC(=O)[C@@H](Cc2ccccc2)NC(=O)[C@@H]2C[C@@H](N=C(N)N)CN2C1=O`: the EC50 turned out to be 3500 nM at Melanocortin receptor 4 [4], 1.6 nM on Melanocortin receptor 5 [5], 14 nM at Melanocortin receptor 3 [7] and 820 nM in test [2]. The IC50 in test [1] was 2.7 nM; against Melanocortin receptor 5 [6] it was 2.5 nM; against Melanocortin receptor 4 [8], 0.6 nM; against Melanocortin receptor 3 [9], 1 nM.

With `CCCC[C@H](NC(C)=O)C(=O)N[C@H]1CC(=O)NCCCC[C@@H](C(N)=O)NC(=O)[C@H](Cc2c[nH]c3ccccc23)NC(=O)[C@@H]2CCCN2C(=O)[C@@H](Cc2ccccc2)NC(=O)[C@H](Cc2cnc[nH]2)NC1=O`, the IC50 in [1] was greater than 4800 nM. This compound also had an EC50 in test [2] greater than 1000 nM.

The compound `CCCC[C@H](NC(C)=O)C(=O)N[C@H]1CC(=O)NCCCC[C@@H](C(N)=O)NC(=O)[C@H](Cc2c[nH]c3ccccc23)NC(=O)[C@@H]2C[C@@H](NC(=N)N)CN2C(=O)[C@@H](Cc2ccc3ccccc3c2)NC(=O)[C@H](Cc2cnc[nH]2)NC1=O` came in with an IC50 in test [1] of 400 nM. Also, the concentration for a half-maximal effect (EC50) in [2] was 19000 nM.

Regarding `CCCC[C@H](NC(C)=O)C(=O)N[C@H]1CC(=O)NCCCC[C@@H](C(N)=O)NC(=O)[C@H](Cc2c[nH]c3ccccc23)NC(=O)[C@@H]2C[C@H](N=C(N)N)CN2C(=O)[C@@H](Cc2ccc3ccccc3c2)NC(=O)[C@H](Cc2cnc[nH]2)NC1=O`, the IC50 in test [1] is greater than 3000 nM.

`CCCC[C@H](NC(=O)[C@@H](NC(=O)[C@H](Cc1ccc(O)cc1)NC(C)=O)C(C)C)C(=O)NCC(=O)N[C@@H](Cc1cnc[nH]1)C(=O)N[C@H](Cc1ccccc1)C(=O)N1C[C@H](NC(=N)N)C[C@H]1C(=O)N[C@@H](Cc1c[nH]c2ccccc12)C(=O)N[C@@H](CC(=O)O)C(=O)N[C@@H](CCCNC(=N)N)C(=O)N[C@@H](Cc1ccccc1)C(=O)NCC(N)=O`: the IC50 in test [1] was 830 nM; at Melanocortin receptor 3 [10], “Not Active”; at Melanocortin receptor 4 [11], “Not Active”; on Melanocortin receptor 5 [12], “Not Active”. In test [2], a half-maximal response (EC50) required 1400 nM.

On to `CCCC[C@H](NC(C)=O)C(=O)N[C@H]1CC(=O)NCCCC[C@@H](C(N)=O)NC(=O)[C@H](Cc2c[nH]c3ccccc23)NC(=O)[C@H](CCCN=C(N)N)NC(=O)[C@@H](Cc2ccccc2)NC(=O)[C@@H]2C[C@H](N=C(N)N)CN2C1=O`, for which the EC50 on Melanocortin receptor 4 [4] was found to be 41 nM; on Melanocortin receptor 5 [5], 21 nM; at Melanocortin receptor 3 [7], 2500 nM; in test [2], 2700 nM. The figures for the half-maximal inhibitory concentration (IC50) against Melanocortin receptor 4 [8] and against Melanocortin receptor 3 [9] were 5.7 nM and 2.8 nM, respectively.

Turning to `CCCC[C@H](NC(=O)[C@@H](NC(=O)[C@H](Cc1ccc(O)cc1)NC(C)=O)C(C)C)C(=O)NCC(=O)N[C@@H](Cc1cnc[nH]1)C(=O)N[C@H](Cc1ccccc1)C(=O)N1C[C@@H](NC(=N)N)C[C@H]1C(=O)N[C@@H](Cc1c[nH]c2ccccc12)C(=O)N[C@@H](CC(=O)O)C(=O)N[C@@H](CCCNC(=N)N)C(=O)N[C@@H](Cc1ccccc1)C(=O)NCC(N)=O`, the IC50 in [1] was 1000 nM; on Melanocortin receptor 3 [10] it was “Not Active”; on Melanocortin receptor 4 [11], “Not Active”; on Melanocortin receptor 5 [12], “Not Active”. Moreover, the EC50 in [2] is greater than 5000 nM.

Take `CCCC[C@H](NC(=O)[C@@H](NC(=O)[C@H](Cc1ccc(O)cc1)NC(C)=O)C(C)C)C(=O)NCC(=O)N[C@@H](Cc1cnc[nH]1)C(=O)N[C@H](Cc1ccccc1)C(=O)N1CCC[C@H]1C(=O)N[C@@H](Cc1c[nH]c2ccccc12)C(=O)N[C@@H](CC(=O)O)C(=O)N[C@@H](CCCNC(=N)N)C(=O)N[C@@H](Cc1ccccc1)C(=O)NCC(N)=O`: the concentration for a half-maximal effect (EC50) is 210 nM at Melanocortin receptor 4 [4] and 120 nM in [2]. Moreover, the IC50 in test [1] is 190 nM; at Melanocortin receptor 3 [10], “Not Active”; at Melanocortin receptor 4 [8], 270 nM; at Melanocortin receptor 5 [12] it was “Not Active”.

The values above are taken from ChEMBL document CHEMBL1136994, “Substitution of arginine with proline and proline derivatives in melanocyte-stimulating hormones leads to selectivity for human melanocortin 4 receptor” (J Med Chem, 2009).
